The record followed here is ChEMBL document CHEMBL3616436, “Synthesis, cytotoxicity and antimicrobial activity of thiourea derivatives incorporating 3-(trifluoromethyl)phenyl moiety” (Eur J Med Chem, 2015).

The target of assay [1] is T1, Topoisomerase IV (Staphylococcus aureus) (UniProt P0C1U9+P0C1S7). The assay is described as follows: Inhibition of decatenation activity of DNA topoisomerase 4 in Staphylococcus aureus ATCC 25923 using kDNA as substrate at 1 to 4 ug/ml after 1 hr using ethidium bromide staining by agarose gel electrophoresis. The class given is protein-complex assay. Put shortly:
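Kit-supplied S. aureus topoisomerase IV, 1 U, with 200 ng kDNA in the supplied assay buffer. Reactions ran 30 min at 37 °C with compound at 1, 4 or 32 µg/ml. They were stopped with STEB and extracted with chloroform/isoamyl alcohol (24:1). Products were run on 1% agarose in TAE for 1 h at 120 V and visualised with ethidium bromide under UV. Controls were no-enzyme, no-compound and ±DMSO.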

Assay [2] concerns the target T2, DNA topoisomerase 4 (Staphylococcus epidermidis) (UniProt Q5HPI6+Q5HPI5). The assay is described as follows: Inhibition of decatenation activity of DNA topoisomerase 4 in Staphylococcus epidermidis ATCC 35984 using kDNA as substrate at 1 to 4 ug/ml after 1 hr using ethidium bromide staining by agarose gel electrophoresis. In kind it is protein assay.
The target in assay [3] is T1, Topoisomerase IV (Staphylococcus aureus). The experiment in a line: Inhibition of decatenation activity of DNA topoisomerase 4 in hospital methicillin-resistant Staphylococcus aureus 53/05 using kDNA as substrate at 1 to 4 ug/ml after 1 hr using ethidium bromide staining by agarose gel electrophoresis. The class given is protein-complex assay.
In assay [4] the target is T2, DNA topoisomerase 4 (Staphylococcus epidermidis). The assay is described as follows: Inhibition of decatenation activity of DNA topoisomerase 4 in hospital methicillin-resistant Staphylococcus epidermidis 31/04 using kDNA as substrate at 1 to 4 ug/ml after 1 hr using ethidium bromide staining by agarose gel electrophoresis. In kind it is protein assay.
For assay [5] the target is unchanged. The assay is described as follows: Inhibition of decatenation activity of DNA topoisomerase 4 in hospital methicillin-resistant Staphylococcus epidermidis 62/04 using kDNA as substrate at 1 to 4 ug/ml after 1 hr using ethidium bromide staining by agarose gel electrophoresis. In kind it is protein assay.
The target is the same in assay [6]. The assay is described as follows: Inhibition of decatenation activity of DNA topoisomerase 4 in hospital methicillin-resistant Staphylococcus epidermidis 151/04 using kDNA as substrate at 1 to 4 ug/ml after 1 hr using ethidium bromide staining by agarose gel electrophoresis. In kind it is protein assay.
Assay [7] deals with Staphylococcus epidermidis. The assay is described as follows: Inhibition of biofilm formation in Staphylococcus epidermidis ATCC 12228 after 24 hrs using MTT staining by spectrophotometer analysis. In kind it is functional, organism-based. The settings on record: ATCC 12228, 24 h. Put shortly:
(§1)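 Biofilm was grown for 24 h at 37 °C in TSB with 0.5% glucose from 10^7 CFU/mL inoculum, mixed 1:1 with compound. Final concentrations were 0.125–4 or 0.25–8 µg/ml. Wells were PBS-washed and MTT-stained for 2 h at 37 °C, solubilized in DMSO/glycine buffer and read at 554 nm. IC50 (50% inhibition of biofilm formation) was taken from the dose-response curve; quadruplicates.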

In assay [8] the test system is Staphylococcus epidermidis. The experiment in a line: Inhibition of biofilm formation in Staphylococcus epidermidis 31/04 after 24 hrs using MTT staining by spectrophotometer analysis. Conditions: 31/04, 24 h. In kind it is functional, organism-based.
Assay [9] deals with Staphylococcus epidermidis. The assay is described as follows: Inhibition of biofilm formation in Staphylococcus epidermidis 63/04 after 24 hrs using MTT staining by spectrophotometer analysis. In kind it is functional, organism-based. The settings on record: 63/04, 24 h. Summed up: as §1
For assay [10], the system named is Staphylococcus epidermidis. The experiment in a line: Inhibition of biofilm formation in Staphylococcus epidermidis 62/04 at 4 ug/ml after 24 hrs using MTT staining by spectrophotometer analysis. The class given is functional. The settings on record: 62/04, 24 h. Summed up: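 Methicillin-resistant hospital isolates or ATCC strains of S. epidermidis were grown overnight in tryptone soy broth with 0.5% glucose. Inoculum of 10^7 CFU/mL was mixed 1:1 with compound in TSB-glucose and incubated 24 h at 37 °C. Non-adherent cells were washed off with PBS, and wells were stained with MTT (0.5% in PBS) for 2 h at 37 °C. Stain was solubilized in DMSO/glycine buffer and read at A554. Inhibition is relative to drug-free control; quadruplicates.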

For the next assay, the system named is CCRF-CEM. The experiment in a line: Cytotoxicity against human CCRF-CEM cells after 96 hrs by MTT assay. The class given is functional. Put shortly:
(§2)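 Leukaemia/lymphoma lines seeded at 1×10^5 cells/ml in RPMI-1640 with 10% FCS and penicillin/streptomycin; incubated with serial dilutions at 37°C, 5% CO2; viability by MTT after 96 h; value is concentration reducing proliferation by 50%, with untreated controls undergoing at least three rounds of multiplication.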
On the technique in general: Formazan colour is commonly taken as a measure of viable cells.

In another assay the test system is WIL2-NS. The assay is described as follows: Cytotoxicity against human WIL2-NS cells after 96 hrs by MTT assay. The class given is functional. Put shortly: as §2
The subject of assay [11] is Staphylococcus aureus. The assay is described as follows: Antimicrobial activity against Staphylococcus aureus ATCC 6538 at 400 ug after 18 hrs by disc-diffusion method. In kind it is functional. The settings on record: ATCC 6538, 18 h, read-out: IZ. Summed up: (§3)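 Disc diffusion on Mueller-Hinton II agar per CLSI; 9 mm paper discs loaded with 400 µg compound from DMSO solution, dried, placed on agar; growth inhibition zone diameter read after 18 h at 35°C.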
A general note: Agar diffusion results depend on both activity and mobility in agar.

Another assay concerns Enterococcus hirae. The experiment in a line: Antimicrobial activity against Enterococcus hirae ATCC 10541 at 400 ug after 18 hrs by disc-diffusion method. In kind it is functional. Conditions: for zone of inhibition at 400 µg/disc: ATCC 10541, 18 h, read-out: IZ. Put shortly: as §3
The subject of a further assay is Enterococcus faecalis. The assay is described as follows: Antimicrobial activity against Enterococcus faecalis ATCC 29212 at 400 ug after 18 hrs by disc-diffusion method. Conditions: for zone of inhibition at 400 µg/disc: ATCC 29212, 18 h, read-out: IZ. The class given is functional. Summed up:
as §3

In assay [12] the test system is Staphylococcus aureus. The experiment in a line: Ratio of ciprofloxacin MIC to compound MIC for hospital methicillin-resistant Staphylococcus aureus 54/05 after 18 hrs by twofold serial microdilution method. The class given is functional. Summed up:
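Ratio of MICs for ciprofloxacin and test agent, each from twofold serial broth microdilution in Mueller-Hinton broth following CLSI guidelines. DMSO stock was diluted in sterile water to 0.125–512 µg/mL, with a final inoculum of 10^5 CFU/mL.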

The target in assay [13] is T1, Topoisomerase IV (Staphylococcus aureus). The assay is described as follows: Inhibition of decatenation activity of DNA topoisomerase 4 in Staphylococcus aureus NCTC 4163 using kDNA as substrate at 32 ug/ml […] using ethidium bromide staining by agarose gel electrophoresis. In kind it is protein-complex assay.
Assay [14] has the same target. The experiment in a line: Inhibition of decatenation activity of DNA topoisomerase 4 in hospital methicillin-resistant Staphylococcus aureus 53/05 using kDNA as substrate at 32 ug/ml after 1 hr using ethidium bromide staining by agarose gel electrophoresis. The class given is protein-complex assay.
For assay [15] the target is unchanged. The assay is described as follows: Inhibition of decatenation activity of DNA topoisomerase 4 in hospital methicillin-resistant Staphylococcus aureus 57/05 using kDNA as substrate at 32 ug/ml after 1 hr using ethidium bromide staining by agarose gel electrophoresis. In kind it is protein-complex assay.
Assay [16] shares this target. The assay is described as follows: Inhibition of decatenation activity of DNA topoisomerase 4 in hospital methicillin-resistant Staphylococcus aureus 79/05 using kDNA as substrate at 32 ug/ml after 1 hr using ethidium bromide staining by agarose gel electrophoresis. The class given is protein-complex assay.
For assay [17] the target is unchanged. The experiment in a line: Inhibition of decatenation activity of DNA topoisomerase 4 in hospital methicillin-resistant Staphylococcus aureus 81/05 using kDNA as substrate at 32 ug/ml after 1 hr using ethidium bromide staining by agarose gel electrophoresis. The class given is protein-complex assay. Put shortly: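 Enzyme was S. aureus topoisomerase IV from a commercial decatenation kit, with kinetoplast DNA as substrate (1 U per 200 ng kDNA) in the supplied buffer. Compound was present at 1, 4 or 32 µg/ml, 30 min at 37 °C. Reactions were stopped with STEB and extracted with chloroform/isoamyl alcohol, then run on 1% agarose in TAE for 1 h at 120 V and stained with ethidium bromide. No-enzyme and DMSO controls were included.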

The target in assay [18] is T2, DNA topoisomerase 4 (Staphylococcus epidermidis). The experiment in a line: Inhibition of decatenation activity of DNA topoisomerase 4 in hospital methicillin-resistant Staphylococcus epidermidis 62/04 using kDNA as substrate at 32 ug/ml after 1 hr using ethidium bromide staining by agarose gel electrophoresis. The class given is protein assay.

≈ marks a conversion by molar mass, not a printed value. Calls of active or inactive are those of the source. The rule behind the calls is not given here.

T2 sequence (Q5HPI5 whole entry, looked up): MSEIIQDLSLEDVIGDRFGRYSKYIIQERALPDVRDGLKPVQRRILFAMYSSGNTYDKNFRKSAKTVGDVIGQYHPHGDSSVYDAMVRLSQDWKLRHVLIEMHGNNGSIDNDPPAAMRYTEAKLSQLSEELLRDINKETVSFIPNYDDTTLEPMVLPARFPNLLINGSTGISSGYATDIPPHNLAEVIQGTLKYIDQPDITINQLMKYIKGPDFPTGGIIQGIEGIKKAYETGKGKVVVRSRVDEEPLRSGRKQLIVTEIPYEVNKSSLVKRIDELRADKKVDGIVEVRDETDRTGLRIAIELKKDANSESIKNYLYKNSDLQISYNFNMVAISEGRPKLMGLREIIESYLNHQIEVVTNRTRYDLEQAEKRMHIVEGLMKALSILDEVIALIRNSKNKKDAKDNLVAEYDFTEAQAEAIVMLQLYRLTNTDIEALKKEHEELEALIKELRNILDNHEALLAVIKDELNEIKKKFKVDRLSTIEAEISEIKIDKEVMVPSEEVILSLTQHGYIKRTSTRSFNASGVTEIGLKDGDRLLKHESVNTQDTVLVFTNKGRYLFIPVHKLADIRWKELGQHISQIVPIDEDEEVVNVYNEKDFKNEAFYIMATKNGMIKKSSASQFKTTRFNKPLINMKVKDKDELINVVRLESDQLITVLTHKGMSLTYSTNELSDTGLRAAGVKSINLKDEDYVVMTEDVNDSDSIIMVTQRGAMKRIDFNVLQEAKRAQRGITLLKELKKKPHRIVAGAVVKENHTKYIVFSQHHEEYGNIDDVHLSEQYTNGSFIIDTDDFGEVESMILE
T2 sequence (Q5HPI6 whole entry, looked up): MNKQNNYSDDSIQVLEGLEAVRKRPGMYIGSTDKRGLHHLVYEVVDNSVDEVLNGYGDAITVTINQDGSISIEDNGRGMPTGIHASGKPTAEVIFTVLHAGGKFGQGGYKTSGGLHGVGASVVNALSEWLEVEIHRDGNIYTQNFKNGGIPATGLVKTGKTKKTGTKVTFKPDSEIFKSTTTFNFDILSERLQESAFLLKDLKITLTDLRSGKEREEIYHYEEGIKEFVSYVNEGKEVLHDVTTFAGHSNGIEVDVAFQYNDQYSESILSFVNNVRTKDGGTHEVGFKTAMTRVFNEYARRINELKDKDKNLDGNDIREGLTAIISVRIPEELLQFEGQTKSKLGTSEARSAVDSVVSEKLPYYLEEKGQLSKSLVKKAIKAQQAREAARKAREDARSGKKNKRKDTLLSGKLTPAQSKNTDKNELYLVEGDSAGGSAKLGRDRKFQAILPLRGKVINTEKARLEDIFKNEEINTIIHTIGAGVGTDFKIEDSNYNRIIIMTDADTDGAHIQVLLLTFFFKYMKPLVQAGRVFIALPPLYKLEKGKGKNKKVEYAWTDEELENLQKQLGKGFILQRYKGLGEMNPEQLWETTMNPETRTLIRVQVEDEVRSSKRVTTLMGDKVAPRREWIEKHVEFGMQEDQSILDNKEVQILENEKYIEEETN

By inhibition is commonly meant the relative decrease from the control value, in per cent. Broadly, the IC50 is the concentration that gives 50% inhibition. Higher therefore signals lower potency. The term CC50 denotes the concentration that lowers cell viability or growth by half. Low readings indicate greater toxicity to the cells, high ones lower toxicity to the cells. For the molecule `FC(F)(F)c1cccc(NC(=S)Nc2cccc(Br)c2)c1`, the inhibition result in assay [1], in assay [2], in assay [3], in assay [4], in assay [5] and in [6] was “Active” in each case. In addition, the inhibition result in assay [13], in [14], in assay [15], in [16], in assay [17] and in [18] was “Active” in each case. For the same molecule, the IC50 in assay [7] worked out at 2.8 µg/mL (≈ 7.46 µM); in assay [8], 3.76 µg/mL (≈ 10 µM); in [9] it was 5 µg/mL (≈ 13.3 µM). Moreover, the inhibition at 4 µg/mL in [10] amounted to 84.8%. The half-maximal cytotoxic concentration (CC50) amounted to 9.3 µM with CCRF-CEM and 9.9 µM in the assay with WIL2-NS. The zone of inhibition at 400 µg/disc in the assay with Staphylococcus aureus [11] was 29 mm; with Enterococcus hirae, 13 mm; in the assay with Enterococcus faecalis it was 18 mm. Moreover, in the assay on Staphylococcus aureus [12], the Ratio was 128.
Take `FC(F)(F)c1cccc(NC(=S)Nc2ccc(Cl)cc2)c1`: the values for the CC50 in the assay with CCRF-CEM and in the assay with WIL2-NS were 12 µM and 13 µM, respectively. For the same molecule, the zone of inhibition at 400 µg/disc in the assay with Staphylococcus aureus [11] stood at 13 mm. Moreover, the “inhibition zone (IZ)” value in the assay on Enterococcus hirae and in the assay on Enterococcus faecalis was “inactive” in each case. In addition, the Ratio in the assay on Staphylococcus aureus [12] stood at 128.
On to `O=C(O)c1cn(C2CC2)c2cc(N3CCNCC3)c(F)cc2c1=O` [CIPROFLOXACIN], for which the inhibition entry in assay [1], in assay [2], in [3], in assay [4], in [5] and in assay [6] was “Active” each time. The inhibition entry in [13], in assay [14], in [15], in assay [16], in [17] and in [18] was “Active” throughout. The half-inhibitory concentration (IC50) in [7] was 7 µg/mL (≈ 21.1 µM); in assay [8] it was 22.1 µg/mL (≈ 66.8 µM); in [9], 7.14 µg/mL (≈ 21.5 µM). In assay [10], this molecule gave an inhibition at 4 µg/mL of 59.9%. For the same molecule, the zone of inhibition at 400 µg/disc with Staphylococcus aureus [11] turned out to be 28 mm; in the assay with Enterococcus hirae, 18 mm; in the assay with Enterococcus faecalis it was 15 mm.
As for `FC(F)(F)c1cccc(NC(S)=NCc2ccccc2)c1`, the zone of inhibition at 400 µg/disc with Staphylococcus aureus [11] came to 15 mm. The “inhibition zone (IZ)” value in the assay on Enterococcus hirae and with Enterococcus faecalis was “inactive” throughout. For the same molecule, the Ratio in the assay on Staphylococcus aureus [12] is listed as 128.
For the molecule `Fc1cccc(NC(=S)Nc2cccc(C(F)(F)F)c2)c1`, the zone of inhibition at 400 µg/disc in the assay on Staphylococcus aureus [11] was 20 mm; in the assay on Enterococcus hirae, 25 mm; with Enterococcus faecalis, 14 mm. Also, the Ratio with Staphylococcus aureus [12] was 128.
In the case of `FC(F)(F)c1cccc(NC(=S)NCCc2ccccc2)c1`, the results for the zone of inhibition at 400 µg/disc in the assay on Staphylococcus aureus [11] and with Enterococcus hirae were 15 mm and 17 mm, respectively. Further, the “inhibition zone (IZ)” value with Enterococcus faecalis is “inactive”. The Ratio in the assay with Staphylococcus aureus [12] stood at 128.
`FC(F)(F)c1cccc(NC(S)=Nc2ccc(Cl)c(Cl)c2)c1`: the CC50 in the assay with CCRF-CEM and in the assay on WIL2-NS was 8 µM throughout. The zone of inhibition at 400 µg/disc came to 14 mm in the assay on Staphylococcus aureus [11], 15 mm in the assay on Enterococcus hirae and 12 mm in the assay with Enterococcus faecalis. Further, the Ratio with Staphylococcus aureus [12] came to 128.
On to `Fc1ccc(NC(=S)Nc2cccc(C(F)(F)F)c2)cc1Cl`, for which the inhibition result in [1], in assay [2], in assay [3], in [4], in [5] and in assay [6] was “Active” in each case. The inhibition entry in [13], in assay [14], in [15], in assay [16], in assay [17] and in assay [18] was “Active” throughout. Moreover, the results for the IC50 in assay [7], in assay [8] and in [9] were 1.62 µg/mL (≈ 4.65 µM), 1.18 µg/mL (≈ 3.38 µM) and 2.39 µg/mL (≈ 6.85 µM), respectively. In addition, 4 µg/mL produced 89.7% inhibition in assay [10]. For the same molecule, the CC50 in the assay on CCRF-CEM turned out to be 7 µM; in the assay on WIL2-NS, 9 µM. For the same molecule, the zone of inhibition at 400 µg/disc is 30 mm in the assay on Staphylococcus aureus [11], 34 mm in the assay on Enterococcus hirae and 20 mm in the assay with Enterococcus faecalis. In addition, the Ratio with Staphylococcus aureus [12] is given as 128.
